# Screens as filed in PubChem BioAssay.
# Compounds with a hit are over-represented: about 2.2% of the library has one in this group of screens.
# SDO1 yeast rescue – sdo1-depleted yeast growth rescue | S. cerevisiae sdo1-depleted JHY4D growth rescue, OD600 30 h; active compounds read high; pdr5 snq2 efflux-pump mutant strain | z-score at 10 µM | 0.21% of 140,000 active;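 active = z-score above 3 at both the 24 hr and the 30 hr optical density reads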
# PTEN del growth – PTEN-deleted cell growth suppression. HCT116 PTEN-null viability, CellTiter-Glo, 60 h; active compounds read low. viability, % at 10 µM. 1.2% of 140,000 active. AID 827;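 active = viability at or below a set limit, 4 SD under the median of all tested compounds, cut at about 3.7% in these data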;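 also: PTEN knockout HCT116 line with beta catenin targeted HCT116 as companion control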
# Autophagy mod – modulators of autophagy; MEF GFP-LC3 puncta imaging; test concentration mostly 10 µM; calls only at 10 µM (by protocol); 0.98% of 190,000 active;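 active = percentage of spot-positive cells more than 3 SD above its plate mean, without a fluorescence outlier flag or 80% toxicity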
# bCat KO growth – beta-catenin-lacking colon tumor cell growth suppression | HCT116 beta-catenin knockout viability, CellTiter-Glo, 60 h; active compounds read low | viability, % at 10 µM | 1.5% of 140,000 active | AID 818;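 active = viability at or under a set limit, the compound median less 4 SD, cut at about 6% in these data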
# Dynein transport – dynein cargo transport inhibition; 3617.4 mouse cells, GR-EGFP nuclear translocation imaging; test concentration mostly 20 µM; stimulated with dexamethasone, 1 µM; active compounds read low; z-score, hits read low; 0.47% of 220,000 active;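 active = plate z-score of nuclear minus cytoplasmic receptor signal below a set negative limit, without overly bright fluorescence or cell loss, cut at about -3.5 in these data, passing the limit was not always enough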;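 also: z-score of nuclear minus cytoplasmic ring GR-EGFP intensity difference per well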
#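 Medium: Induction medium lacking tetracycline, stripped serum | Probe or stimulus: 1.0 µM final dexamethasone stimulus | Schedule: 48 h induction, then 1 h compound, then 30 min agonist, 37 °C | Signal: Automated 10x imaging of fixed Hoechst-stained cells | Evaluation: Per-cell GR-EGFP intensity, nucleus versus surrounding cytoplasmic ring, well-averaged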
# A number is an active result; n = inactive; x = no result given; + = active, no number.
SMILES,SDO1 yeast rescue,PTEN del growth,Autophagy mod,bCat KO growth,Dynein transport
CCc1cc2c(Sc3nc4ccccc4s3)ncnc2s1,n,3.7,n,4.4,n
CCN(CC)S(=O)(=O)c1ccc(N2CCOCC2)c(NC(=O)CCC2CCCCC2)c1,n,n,n,n,n
CC(C)(C)c1ccc(OCC(=O)N/N=C/c2cc(Br)ccc2OC(=O)c2ccco2)cc1,n,n,n,4.8,n
COc1ccc2cc3cc(C(=O)NCCN4CCc5ccccc5C4)oc3nc2c1,n,n,n,n,n
Cc1cccc(CC2S/C(=N/c3ccccn3)NC2=O)c1 (centres undefined),n,n,+,n,n
COc1ccc(NCc2nnc(SCC(=O)Nc3nc(-c4ccccc4)cs3)n2-c2ccccc2)cc1,n,1.8,n,1.3,n
Cc1[nH]n(-c2ccccc2)c(=O)c1C=Nc1cccc2cccnc12,n,n,+,3.0,n
CCN(CC)CCNC(=S)Nc1ccc(F)cc1,x,x,+,x,n
O=C(N/N=C/C(Br)=C/c1ccccc1)c1n[nH]c2c1CCC2,n,1.7,+,2.7,n
NC(=S)N/N=C1/CCSc2ccc3ccccc3c21,x,x,n,x,n
CC(C)c1nc2cc3ccccc3cc2[nH]1,n,n,n,n,n
C=CCNC(=S)Nc1sc2c(c1C(=O)OCC)CCN(C(=O)OCC)C2,n,n,n,n,n
CC1C/C(=C/c2cccn2C)C(=O)/C(=C/c2cccn2C)C1 (centres undefined),n,n,n,3.8,n
C[C@@H]1CN(Cc2nc(-c3cccs3)no2)C[C@H](C)O1,x,x,+,x,n
CCCCN(CC)CCCNC(=S)Nc1ccc2nc(N3CCN(CC)CC3)cc(C)c2c1,x,x,+,x,n
CCC(C)n1c(NC(=O)c2ccccc2)c(C#N)c2nc3ccccc3nc21 (centres undefined),x,x,+,x,n
CCCN(CC(=O)Nc1ccccc1C)C(=O)CCl,x,x,n,x,n
O=S(=O)(c1ccc(Cl)cc1)N1CCCN(c2nc3ccc(Cl)cc3s2)CC1,x,x,x,x,n
O=C(NCc1cccnc1)c1cccc(F)c1,n,n,+,n,n
Cc1sc2nc(CN3CCCC3)nc(N3CCN(C(=O)c4ccco4)CC3)c2c1C,x,x,+,x,n
COc1ccccc1/C=N/NC(=O)C(=O)N1CCN(c2ccccc2OC)CC1,n,n,n,n,n
COc1ccc(OC)c(C2CC(c3c(-c4ccccc4)c4cc(Cl)ccc4[nH]c3=O)=NN2S(C)(=O)=O)c1 (centres undefined),n,0.5,n,0.6,n
Clc1nssc1=Nc1ccccc1,x,x,n,x,n
N#Cc1ccc(-c2ccccc2)nc1SCC(=O)c1cccc(Cl)c1,n,n,+,n,n
COc1ccc2cc(/C(C)=N/NC(=S)Nc3cc(S(=O)(=O)N4CCOCC4)ccc3N3CCOCC3)ccc2c1,x,x,+,x,n
SMILES,SDO1 yeast rescue,PTEN del growth,Autophagy mod,bCat KO growth,Dynein transport
CCCCNc1nc(N)nc(-c2cc(Cl)ccc2O)n1,n,n,n,n,n
CCN(CC)S(=O)(=O)c1ccc(Cl)c(NC(=O)COc2ccc(OC)cc2)c1,x,x,n,x,n
COCCCN1CCN(C2Cc3ccccc3Sc3ccc(Cl)cc32)CC1 (centres undefined),n,n,n,n,n
COc1cccc(N2CCN(c3ncnc4c3[nH]c3ccc(F)cc34)CC2C)c1 (centres undefined),n,1.6,+,2.0,n
O=[N+]([O-])c1ccc(O)c(N=Cc2sc3ccccc3c2O)c1,n,3.7,n,1.9,n
O=C(N/N=C/c1ccc([N+](=O)[O-])s1)C(O)c1ccccc1 (centres undefined),n,1.0,n,0.8,n
Nc1[nH]n2c(=O)cc(-c3ccccc3)nc2c1N=Nc1ccccc1,n,n,n,3.7,n
CC1(C)C(=O)OC(c2cccc([N+](=O)[O-])c2)C2(CCCCC2)C1=O (centres undefined),x,x,n,x,n
Cc1ccccc1NC(=O)Cn1nnc(S(=O)(=O)c2ccc(C(C)(C)C)cc2)c1N,n,n,n,n,n
CC(C)(C)c1nn(-c2ccccc2)c2[nH]c(=O)c(CNc3ccc4c(c3)OCCO4)cc12,n,n,n,n,n
COc1ccc(-n2c(C)cc(/C=N/Nc3nc(N4CCOCC4)nc(N4CCOCC4)n3)c2C)cc1,n,n,n,n,n
COc1ccc2o/c(=N/NC(=S)Nc3ccccc3)c(C(N)=O)cc2c1,n,n,+,n,n
